# Assay results gathered from unrelated publications.
# Each line is one published result; the experiments were not run side by side.
Structure (SMILES),test system,conditions,half-life [h]
Cc1nc(-c2cnc(NC(C)C)n(C)c2=O)ccc1Oc1ccnc(-c2cnn(C)c2)c1,"female mouse, plasma","oral, 30 mg/kg, single dose",15.3
CC[C@H](C)[C@@H]1NC(=O)[C@@](C)(NC(=O)[C@H](CCCNC(=N)N)NC(=O)[C@H](CC(C)C)NC(=O)[C@@H](NC(=O)[C@H](CCC(N)=O)NC(=O)[C@H](CC(C)C)NC(C)=O)[C@@H](C)O)CCCC=CCCC[C@@](C)(C(=O)N[C@@H](CC(C)C)C(=O)N[C@@H](Cc2ccc3ccccc3c2)C(N)=O)NC(=O)[C@H](CCCNC(=N)N)NC(=O)[C@H](CCC(N)=O)NC1=O,"male BALB/c mouse, plasma","intravenous, 5 mg/kg",1.4
CCc1ccc(Cc2cc([C@@H]3O[C@H](CO)[C@@H](O)[C@H](O)[C@H]3O)cc3c2CCC3)cc1,"male C57BL/6 mouse, plasma","oral, 1 mg/kg",3
CCc1cc(OC)c2nccc(N3CCc4c(cc(Cn5ccnc5)cc4-c4cn(C)nc4C(F)(F)F)C3=O)c2c1,"male CD-1 mouse, plasma","oral, 50 mg/kg",1.1
CN1CCC[C@H](CN2c3ccccc3Sc3ccccc32)C1.Cl,"mouse, plasma","oral, 64 mg/kg, single dose",4.37
Cc1ccc2cncc(N3CCc4c(cc(Cn5ccnc5)cc4-c4cn(C)nc4C(F)(F)F)C3=O)c2c1,"male CD-1 mouse, plasma","intravenous, 3 mg/kg",1.5
CC=Cc1ccc(O)c(OC)c1,"mouse, plasma","intranasal, 100 mg/kg",0.302
CC(C)(C)c1ccc(O)c(CN(Cc2cc(C(C)(C)C)ccc2O)C2CCC(NC(N)=O)CC2)c1 (stereo not shown),"male C57BL/6 mouse, plasma","intraperitoneal, 25 mg/kg, single dose",2.4
Cn1cnc2c(F)c(Nc3ccc(Br)cc3Cl)c(C(=O)NOCCO)cc21,"nude mouse, tumour","oral, 10 mg/kg, single dose, tumour-bearing",3.7
COc1ccc(C(O)COc2ccc(-c3csc(-c4ccc(OCC(O)c5ccc(OC)c(OC)c5)cc4)n3)cc2)cc1OC (stereo not shown),"C57BL/6 mouse, plasma","intravenous, 3 mg/kg",3
